Experimental data pooled from the literature.
Lines come from different studies, so protocols differ.
Target: Cyclin-dependent kinase 7 (CDK7, Homo sapiens, UniProt P50613)

Compound	read-out	technique	tested at	remaining binding [%]
C=CC(=O)N1CCC(C(=O)NCC(=O)N2CCN(c3nc(-c4cnc(N)nc4C(F)F)nc(N4CCOCC4)n3)CC2)CC1	binding	competition with immobilised ligand	1 µM	94
Cn1nc(C(F)(F)F)cc1-c1cnc(N2CCc3cc(S(=O)(=O)Nc4c(F)cc(Cl)cc4F)cc(N4CCCC4=O)c32)nc1	cell-free assay	competition with immobilised ligand	1 µM	75
O=C(NCC1CCOCC1)c1n[nH]cc1NC(=O)c1c(F)cccc1F	binding	competition with immobilised ligand	1 µM	31
Cc1cnc(Nc2ccc(C(=O)N3CCC(N4CCCC4)CC3)cc2)nc1-c1cc2ccccc2s1	binding	competition with immobilised ligand	1 µM	2.4
CN(C)c1ncc(F)c(-c2cnn3ncccc23)n1	binding	–	1 µM	78
CN(C)c1ncnc(-c2ccc3nc(Nc4cc(CN5CCN(C(=O)CC(F)(F)F)CC5)ccn4)[nH]c3c2)c1Cl	cell-free assay	competition with immobilised ligand	1 µM	80
c1cncc(-c2cccc(Nc3nccc(NC4CCCCC4)n3)c2)c1	binding	competition with immobilised ligand	10 µM	46
C[C@@H]1CN(c2ccc3ncc(-c4ccc5[nH]nc(C6CC6)c5c4)n3n2)C[C@H](C)O1	binding	competition with immobilised ligand	50 nM	88
CCC(=N\O)/C(C)=C/c1ccc(F)cc1	cell-free assay	competition with immobilised ligand	1 µM	60
C[C@@H](c1ccc(-n2cnc3c(N)ncnc32)cc1)N1CCc2nn(C)c(Cc3ccccc3)c2C1=O	binding	competition with immobilised ligand	0.1 µM	45
CC(C)(C)c1ccc(-c2nc(CBr)nn2-c2cccc(O)c2)cc1	cell-free assay	competition with immobilised ligand	10 µM	89
FC(F)(F)Oc1cccc(-c2cnc3ccc(-c4ccncc4)nn23)c1	cell-free assay	competition with immobilised ligand	5 µM	0.85
O=C(NCCCN1CCOCC1)c1ccc(Nc2ncc(Cl)c(-c3ccc(Cl)s3)n2)cc1	binding	competition with immobilised ligand	1 µM	2.5
O=C(NS(=O)(=O)c1ccc(NCC2CCOCC2)c([N+](=O)[O-])c1)c1ccc(N2CCN(Cc3ccc(C(F)(F)F)cc3-c3ccc(Cl)cc3)CC2)cc1Oc1cnc2[nH]ccc2c1	cell-free assay	competition with immobilised ligand	1 µM	96
O=C(NCCCN1CCOCC1)c1ccc(Nc2nccc(-c3cc4ccccc4s3)n2)cc1	binding	competition with immobilised ligand	1 µM	40
N#Cc1ccccc1CSc1nnc2c(n1)[nH]c1ccccc12	binding	competition with immobilised ligand	10 µM	94
N[C@@H]1CCN(c2nccc(-c3cnn4ncccc34)n2)C1	binding	–	1 µM	21
O=C(Nc1cccnn1)N1CC(C/C=C/c2cncc(Oc3ccc(C(F)(F)F)cn3)n2)C1	cell-free assay	competition with immobilised ligand	1 µM	81
C[C@@H]1CCN(c2nccc(-c3cnn4ncccc34)n2)C1	binding	–	1 µM	35
CNC(=O)[C@@H]1CC[C@@H](n2c(-c3ccc4cnccc4c3)nc3ccc(C(=O)NCc4cccc(C(N)=O)c4)cc32)C1	binding	competition with immobilised ligand	1 µM	100
O=S(=O)(NC1CCC(c2cc(F)ccc2F)(S(=O)(=O)c2ccc(Cl)cc2)CC1)C(F)(F)F (stereo not drawn)	cell-free assay	competition with immobilised ligand	1 µM	100
COc1ccnn2ncc(-c3ccnc(N(C)C)n3)c12	binding	–	1 µM	85
COc1ccc2c(c1)O[C@H](c1ccc(OC)c(OC)c1)C[C@@H]2NC(=O)C1(c2ccc3c(c2)OC(F)(F)O3)CC1	cell-free assay	competition with immobilised ligand	1 µM	85
CN(C)c1nccc(-c2cnc3ncccn23)n1	binding	–	1 µM	29
